One block for each molecule: values may come before it.
Key:
[1] = biological target: T1, Tyrosine-protein kinase Mer (Homo sapiens) (UniProt Q12866); test: Inhibition of human recombinant MER at 500 nM related to control ULK1
T1 sequence (whole entry): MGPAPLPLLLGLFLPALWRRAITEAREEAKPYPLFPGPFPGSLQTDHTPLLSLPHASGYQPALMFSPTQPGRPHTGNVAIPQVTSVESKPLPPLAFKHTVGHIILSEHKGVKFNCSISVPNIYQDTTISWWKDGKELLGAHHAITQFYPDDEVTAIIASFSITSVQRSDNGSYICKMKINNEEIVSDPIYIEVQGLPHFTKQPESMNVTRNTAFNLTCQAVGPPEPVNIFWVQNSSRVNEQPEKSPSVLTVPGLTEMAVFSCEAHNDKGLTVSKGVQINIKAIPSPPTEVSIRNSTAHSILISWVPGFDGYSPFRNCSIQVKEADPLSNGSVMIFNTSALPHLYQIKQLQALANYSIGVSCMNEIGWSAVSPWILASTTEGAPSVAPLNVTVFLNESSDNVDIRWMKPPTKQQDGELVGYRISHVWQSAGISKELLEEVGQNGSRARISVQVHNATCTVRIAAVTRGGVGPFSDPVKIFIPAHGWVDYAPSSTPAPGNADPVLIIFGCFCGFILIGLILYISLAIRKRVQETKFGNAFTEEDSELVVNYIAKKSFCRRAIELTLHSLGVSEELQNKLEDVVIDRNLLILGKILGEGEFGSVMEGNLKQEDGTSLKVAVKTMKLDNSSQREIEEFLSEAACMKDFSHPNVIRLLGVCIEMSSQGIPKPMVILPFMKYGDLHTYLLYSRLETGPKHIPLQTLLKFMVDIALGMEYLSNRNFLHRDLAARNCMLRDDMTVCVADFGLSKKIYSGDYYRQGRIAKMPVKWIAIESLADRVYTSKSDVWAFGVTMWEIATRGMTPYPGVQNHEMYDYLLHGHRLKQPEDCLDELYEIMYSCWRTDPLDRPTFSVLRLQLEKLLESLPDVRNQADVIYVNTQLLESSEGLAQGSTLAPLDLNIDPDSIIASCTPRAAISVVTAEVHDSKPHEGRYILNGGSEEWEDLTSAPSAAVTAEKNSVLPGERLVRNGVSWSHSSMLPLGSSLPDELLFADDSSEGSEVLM

[2] = biological target: T2, Serine/threonine-protein kinase 17B (Homo sapiens) (UniProt O94768); test: Inhibition of human recombinant DRAK2 at 500 nM in presence of ATP by radiometric assay relative to control
T2 sequence (whole entry): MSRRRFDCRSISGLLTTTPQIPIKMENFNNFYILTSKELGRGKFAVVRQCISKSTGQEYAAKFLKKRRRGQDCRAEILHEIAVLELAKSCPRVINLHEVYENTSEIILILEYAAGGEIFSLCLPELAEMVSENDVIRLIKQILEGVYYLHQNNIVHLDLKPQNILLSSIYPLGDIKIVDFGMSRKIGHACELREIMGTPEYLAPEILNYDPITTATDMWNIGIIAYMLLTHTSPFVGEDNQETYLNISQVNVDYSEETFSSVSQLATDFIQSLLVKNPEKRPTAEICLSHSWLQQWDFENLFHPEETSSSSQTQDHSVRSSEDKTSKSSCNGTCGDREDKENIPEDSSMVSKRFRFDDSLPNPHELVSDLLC

[3] = biological target: T3, Serine/threonine-protein kinase BRSK1 (Homo sapiens) (UniProt Q8TDC3); test: Inhibition of human recombinant BRSK1 at 15 nM related to control ULK1
T3 sequence (whole entry): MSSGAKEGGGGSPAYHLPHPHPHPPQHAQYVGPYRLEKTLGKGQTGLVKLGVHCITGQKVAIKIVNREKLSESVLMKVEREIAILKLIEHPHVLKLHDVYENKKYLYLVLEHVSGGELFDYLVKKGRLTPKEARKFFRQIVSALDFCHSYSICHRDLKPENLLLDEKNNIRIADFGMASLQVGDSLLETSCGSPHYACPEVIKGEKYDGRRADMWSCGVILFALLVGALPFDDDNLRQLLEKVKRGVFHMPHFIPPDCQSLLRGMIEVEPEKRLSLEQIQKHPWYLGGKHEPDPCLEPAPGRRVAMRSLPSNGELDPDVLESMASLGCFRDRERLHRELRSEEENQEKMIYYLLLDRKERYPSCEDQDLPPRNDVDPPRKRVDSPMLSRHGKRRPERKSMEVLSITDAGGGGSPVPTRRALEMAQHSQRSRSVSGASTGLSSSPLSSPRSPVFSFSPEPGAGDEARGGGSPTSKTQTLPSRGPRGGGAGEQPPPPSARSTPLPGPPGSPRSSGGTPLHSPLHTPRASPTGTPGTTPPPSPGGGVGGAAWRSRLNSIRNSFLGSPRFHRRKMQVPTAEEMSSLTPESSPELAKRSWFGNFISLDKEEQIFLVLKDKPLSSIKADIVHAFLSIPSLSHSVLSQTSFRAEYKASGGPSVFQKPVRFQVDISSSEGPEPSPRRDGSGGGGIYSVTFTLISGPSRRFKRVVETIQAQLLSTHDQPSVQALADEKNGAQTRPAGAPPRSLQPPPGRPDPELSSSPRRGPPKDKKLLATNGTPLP

[4] = biological target: Mast/stem cell growth factor receptor Kit (Homo sapiens) (UniProt P10721); test: Inhibition of human recombinant KIT at 15 nM in presence of ATP by radiometric assay relative to control
Chain of Mast/stem cell growth factor receptor Kit (Homo sapiens) (P10721 whole entry): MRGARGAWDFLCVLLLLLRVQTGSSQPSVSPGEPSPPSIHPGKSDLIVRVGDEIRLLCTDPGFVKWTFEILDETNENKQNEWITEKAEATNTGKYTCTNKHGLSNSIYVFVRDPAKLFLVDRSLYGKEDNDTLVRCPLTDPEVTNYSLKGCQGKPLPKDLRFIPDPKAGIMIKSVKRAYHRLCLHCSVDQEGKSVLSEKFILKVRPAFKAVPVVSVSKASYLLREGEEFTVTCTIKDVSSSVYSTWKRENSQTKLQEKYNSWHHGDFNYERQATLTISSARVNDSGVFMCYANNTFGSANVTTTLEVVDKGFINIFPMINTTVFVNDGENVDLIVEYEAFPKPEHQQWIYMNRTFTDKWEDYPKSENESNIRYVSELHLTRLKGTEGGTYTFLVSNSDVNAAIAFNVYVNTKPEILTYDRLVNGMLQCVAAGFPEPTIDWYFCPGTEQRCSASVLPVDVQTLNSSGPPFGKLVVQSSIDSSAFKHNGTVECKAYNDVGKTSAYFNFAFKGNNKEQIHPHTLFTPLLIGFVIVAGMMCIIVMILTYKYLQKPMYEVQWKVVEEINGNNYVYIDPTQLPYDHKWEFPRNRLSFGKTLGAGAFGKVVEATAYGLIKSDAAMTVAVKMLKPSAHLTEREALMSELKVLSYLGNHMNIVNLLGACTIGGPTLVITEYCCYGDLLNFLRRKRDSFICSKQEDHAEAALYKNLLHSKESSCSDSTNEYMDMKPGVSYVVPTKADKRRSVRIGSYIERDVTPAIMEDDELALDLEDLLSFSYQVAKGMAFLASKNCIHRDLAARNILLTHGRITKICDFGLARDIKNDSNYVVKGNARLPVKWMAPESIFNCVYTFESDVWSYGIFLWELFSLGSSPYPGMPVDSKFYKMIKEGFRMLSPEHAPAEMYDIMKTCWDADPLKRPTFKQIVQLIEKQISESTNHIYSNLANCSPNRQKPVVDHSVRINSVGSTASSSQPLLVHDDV

[5] = biological target: Bone morphogenetic protein receptor type-1B (Homo sapiens) (UniProt O00238); test: Inhibition of human recombinant BMPR1B at 40 nM related to control ULK1
Chain of Bone morphogenetic protein receptor type-1B (Homo sapiens) (O00238 whole entry): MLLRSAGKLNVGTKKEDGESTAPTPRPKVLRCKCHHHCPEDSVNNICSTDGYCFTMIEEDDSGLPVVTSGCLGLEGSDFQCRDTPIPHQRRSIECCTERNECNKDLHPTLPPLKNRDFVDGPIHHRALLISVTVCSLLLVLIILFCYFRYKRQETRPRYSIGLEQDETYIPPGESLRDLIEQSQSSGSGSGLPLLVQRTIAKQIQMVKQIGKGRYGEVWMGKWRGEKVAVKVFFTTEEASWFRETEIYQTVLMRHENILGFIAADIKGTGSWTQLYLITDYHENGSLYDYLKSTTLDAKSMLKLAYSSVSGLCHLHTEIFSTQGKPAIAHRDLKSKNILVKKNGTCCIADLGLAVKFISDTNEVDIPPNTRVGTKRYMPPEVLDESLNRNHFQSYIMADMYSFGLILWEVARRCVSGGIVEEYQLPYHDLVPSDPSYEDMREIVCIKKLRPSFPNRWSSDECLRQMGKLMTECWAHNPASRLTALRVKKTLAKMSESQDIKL
Outline: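 Radiometric activity assays in a panel of 327 human recombinant kinases, each run in duplicate at one inhibitor concentration. Activity remaining is expressed as percent of vehicle control, and percent inhibition is calculated as 100% minus percent activity remaining.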

[6] = biological target: Proto-oncogene tyrosine-protein kinase receptor Ret (Homo sapiens) (UniProt P07949); test: Inhibition of human recombinant RET at 40 nM related to control ULK1
Chain of Proto-oncogene tyrosine-protein kinase receptor Ret (Homo sapiens) (P07949 whole entry): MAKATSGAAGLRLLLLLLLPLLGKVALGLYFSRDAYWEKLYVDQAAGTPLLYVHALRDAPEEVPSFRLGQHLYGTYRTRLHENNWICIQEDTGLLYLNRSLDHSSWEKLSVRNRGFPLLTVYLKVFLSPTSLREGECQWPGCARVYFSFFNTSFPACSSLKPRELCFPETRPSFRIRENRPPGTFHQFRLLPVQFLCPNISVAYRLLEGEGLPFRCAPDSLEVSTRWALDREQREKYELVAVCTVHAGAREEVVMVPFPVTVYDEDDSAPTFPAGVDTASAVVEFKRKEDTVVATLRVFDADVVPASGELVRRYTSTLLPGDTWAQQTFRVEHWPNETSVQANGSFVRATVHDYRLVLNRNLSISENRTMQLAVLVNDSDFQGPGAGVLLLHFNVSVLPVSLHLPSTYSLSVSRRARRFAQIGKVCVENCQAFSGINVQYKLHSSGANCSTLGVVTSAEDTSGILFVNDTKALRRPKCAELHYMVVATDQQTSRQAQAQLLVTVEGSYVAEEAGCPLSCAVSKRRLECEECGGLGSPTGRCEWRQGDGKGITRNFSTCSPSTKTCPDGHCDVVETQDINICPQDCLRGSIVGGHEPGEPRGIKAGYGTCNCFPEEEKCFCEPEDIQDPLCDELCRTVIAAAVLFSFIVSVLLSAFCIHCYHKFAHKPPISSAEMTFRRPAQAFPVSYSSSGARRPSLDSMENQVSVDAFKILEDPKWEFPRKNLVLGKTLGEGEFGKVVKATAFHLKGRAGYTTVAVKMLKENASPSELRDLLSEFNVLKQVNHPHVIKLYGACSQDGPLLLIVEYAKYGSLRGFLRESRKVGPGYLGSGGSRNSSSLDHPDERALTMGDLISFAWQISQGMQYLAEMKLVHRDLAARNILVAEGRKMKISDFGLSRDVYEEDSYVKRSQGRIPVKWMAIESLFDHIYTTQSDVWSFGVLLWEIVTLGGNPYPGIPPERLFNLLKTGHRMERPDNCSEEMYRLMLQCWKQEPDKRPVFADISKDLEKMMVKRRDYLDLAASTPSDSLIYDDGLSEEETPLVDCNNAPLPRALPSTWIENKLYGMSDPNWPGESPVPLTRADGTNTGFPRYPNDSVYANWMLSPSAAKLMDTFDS

- fold change (FC) [1]: 0.12
- inhibition [2]: 6%
SMILES: CNC(=O)c1ccccc1Oc1nc(Nc2cc(OC)c(OC)c(OC)c2)ncc1Br

- fold change (FC) [3]: 0.15
- inhibition [4]: 0%
SMILES: CC(C)[C@H](NC(=O)c1cc(-c2cnn3cc(-c4ccc(OCCN5CCCCC5)cc4)cnc23)cs1)C(F)(F)F

- fold change (FC) [5]: 0
- fold change (FC) [6]: 0
SMILES: O=C(N[C@@H](C1CC1)C(F)(F)F)c1cc(-c2cnn3cc(-c4ccc(F)cc4)cnc23)cs1
